Our source for the AC50 values is PubChem BioAssay AID624010 (Broad Institute, 2012).

In the test the target is Scavenger receptor class B member 1 (Mus musculus) (UniProt Q61009). Kind of test: HDL cholesteryl ester uptake inhibitors via mutant SR-BI, dose response, mechanism study for SR-BI HDL uptake inhibitor project, cell-based, C384S mutant, scintillation, dry powder (AID 624010). The following applies: CHO ldlA C384S mSR-BI, [3H]CE-HDL uptake. The method in brief: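 Material: CHO cells without LDL receptor, expressing C384S mutant mouse SR-BI / Reagent: [3H]CE-HDL / Compound: 0.5% DMSO final / Schedule: 1 h compound preincubation, then 2 h HDL uptake, 37 °C / Detection: liquid scintillation counting of cell-associated tritium / Control set: unlabeled HDL excess (40-fold) and no-compound wells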
Chain of Scavenger receptor class B member 1 (Mus musculus) (Q61009 whole entry C384S): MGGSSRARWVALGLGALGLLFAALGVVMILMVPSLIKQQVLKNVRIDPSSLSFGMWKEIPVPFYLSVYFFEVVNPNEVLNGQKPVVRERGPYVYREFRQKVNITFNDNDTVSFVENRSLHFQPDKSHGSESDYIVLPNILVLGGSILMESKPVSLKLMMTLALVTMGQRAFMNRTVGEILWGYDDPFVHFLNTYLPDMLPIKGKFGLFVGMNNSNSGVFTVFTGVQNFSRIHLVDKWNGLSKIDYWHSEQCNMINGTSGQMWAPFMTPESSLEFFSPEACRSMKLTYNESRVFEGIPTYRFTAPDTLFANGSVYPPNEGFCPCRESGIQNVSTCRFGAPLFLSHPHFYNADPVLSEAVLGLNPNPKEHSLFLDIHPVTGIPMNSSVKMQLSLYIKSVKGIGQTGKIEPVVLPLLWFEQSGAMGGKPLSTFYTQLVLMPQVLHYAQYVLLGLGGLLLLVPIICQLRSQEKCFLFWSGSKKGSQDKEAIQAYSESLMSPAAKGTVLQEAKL

For orientation: AC50 means the midpoint of the concentration-response curve, whichever way the signal moves. For the compound `CC(C)NC(=O)Nc1ccc2c(c1)C(=O)N([C@H](C)CO)C[C@@H](C)[C@H](CN(C)S(=O)(=O)c1ccc(Cl)cc1)O2`, the AC50 is 500 nM.
